Assay outcomes (PubChem BioAssay)
Hits are enriched below; roughly 2% of the tested compounds scored in any of these assays.
CRFBP-R2 agonist – agonists of human CRF-binding protein/CRF-R2 receptor complex; HEK293 CRF-R2/CRF-BP, calcium dye fluorescence (FLIPR); percent of saturating CRF peptide response; activation, % at 13.2 µM; 350,000 tested, 0.46% active;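 active means activation of at least 50%, plus an integration ratio under a set limit after plate pattern correction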;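 further: plate controls were neutral control wells without compound for no effect and CRF at EC100 for full effect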
TRPML3 ag – activates the human TRPML3 channel. Q8TDD5. 220,000 tested, 0.29% active. activation, % at 3 µM. HEK293 TRPML3-YFP, Fluo-8 calcium fluorescence; 100% = the carbachol control signal. AID 1448;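 active means activation above its plate's cutoff, the mean activation of the plate's test wells plus 3 SD, cut at about 12% in these data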;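 further: 0% = DMSO only wells and 100% = carbachol wells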
Target sequence (Q8TDD5 whole entry, looked up): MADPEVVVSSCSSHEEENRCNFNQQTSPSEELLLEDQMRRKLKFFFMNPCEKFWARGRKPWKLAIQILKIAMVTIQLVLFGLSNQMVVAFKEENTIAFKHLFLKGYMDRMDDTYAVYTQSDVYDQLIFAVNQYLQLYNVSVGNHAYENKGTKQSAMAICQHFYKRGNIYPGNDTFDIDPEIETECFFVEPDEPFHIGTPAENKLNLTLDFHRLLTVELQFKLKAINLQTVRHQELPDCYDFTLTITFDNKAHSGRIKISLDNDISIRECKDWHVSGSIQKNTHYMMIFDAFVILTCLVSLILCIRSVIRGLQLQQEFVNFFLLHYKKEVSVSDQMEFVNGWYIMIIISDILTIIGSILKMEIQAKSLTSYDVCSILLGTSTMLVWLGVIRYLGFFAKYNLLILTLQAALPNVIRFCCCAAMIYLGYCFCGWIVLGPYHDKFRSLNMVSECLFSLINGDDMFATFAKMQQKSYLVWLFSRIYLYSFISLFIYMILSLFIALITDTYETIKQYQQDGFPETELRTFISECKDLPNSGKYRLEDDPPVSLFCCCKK
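Test system: TRPML3-YFP stable HEK293 cells. Doses: single point at 3 µM. Incubation: dye loading 1 h 37 °C then 30 min ambient, 125 s read. Signal: Fluo-8 calcium dye fluorescence, ex 470-495, em 515-575 nm. Measure: percent activation from peak-to-basal fluorescence ratio, scaled between DMSO and carbachol.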
GPR7 antag – human neuropeptides B/W receptor 1 antagonism; GPR7-expressing cells, fluorescence antagonist assay; inhibition, % at 4.4 µM; 290,000 tested, 1.1% active; AID 1861; in the data active means inhibition above about 16%, passing the limit was not always enough;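 further: cells stimulated with the agonist NPW; 0% = agonist with vehicle and 100% = vehicle without agonist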
zfTRPN1 agonist – agonists of zebrafish TRPN1 channel | HEK293 zebrafish TRPN1-YFP, Fluo-8 calcium fluorescence; 100% = response to 87 µM carbachol | activation, % at 3 µM | 220,000 tested, 0.18% active | AID 1424;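 active means activation above its plate's cutoff, the mean activation of test wells on that plate plus 3 SD, cut at about 19% in these data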;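 further: 0% = DMSO alone and 100% = 87 µM carbachol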
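Material – zebrafish TRPN1-YFP in HEK293 cells · Doses – 3 µM single point · Schedule – dye 1 h 37 °C plus 30 min RT · Signal – Fluo-8 calcium fluorescence, excitation 470-495 nm, emission 515-575 nm · Read-out – % activation versus carbachol response · Control set – carbachol high, DMSO low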
CRFR2-BP antag – blocks CRF-induced signaling of the CRF-BP/CRF-R2 complex | HEK293 CRF-R2/CRF-BP, CRF-induced calcium fluorescence | inhibition, % at 11.8 µM | 350,000 tested, 0.59% active | AID 588475;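 active means inhibition of the ligand-induced calcium signal above about 50% at the single tested concentration, limit read from the data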
An asterisk follows results filed as active; nt = not tested or not shown.

SMILES	CRFBP-R2 agonist	TRPML3 ag	GPR7 antag	zfTRPN1 agonist	CRFR2-BP antag
Cc1ccc(C2(C)NC(=O)N(CC(=O)N(C)CC(=O)Nc3cccc(F)c3)C2=O)cc1 (configuration not stated)	0.8	nt	nt	nt	-8.1
CCOc1ccc(S(=O)(=O)Nc2cc(C)ccn2)c2ccccc12	1.4	0.1	-5.9	0.3	6.0
COc1ccc(/C=C2\S/C(=N/S(=O)(=O)c3cccs3)NC2=O)cc1	0.1	0.1	-10.9	-1.4	68.8*
CC(=O)C1=C(C)OC(N)=C(C#N)C1c1cccc([N+](=O)[O-])c1 (configuration not stated)	-3.1	-0.3	32.9*	-2.1	44.5
Cc1ccc(C2=NN(C(=O)c3cccs3)C(c3ccccc3O)C2)cc1 (configuration not stated)	-2.1	0.6	-1.1	1.8	74.7*
COc1ccc(/C=C2\C(=O)NC(=O)c3ccccc32)cc1OC	9.5	nt	nt	nt	-37.2
CSc1ccc(/C=C/C(=O)N2CCN(c3ccccn3)CC2)cc1	-3.0	nt	-11.3	nt	92.3*
O=C(CN(c1ccc(Br)cc1)S(=O)(=O)c1ccc(Cl)c([N+](=O)[O-])c1)NCCc1ccccc1	-0.1	-0.4	-9.8	-0.3	-8.7
CCOC(=O)N1CCN(S(=O)(=O)c2cc(C)c(C)cc2C)CC1	0.1	-0.1	13.3	-0.2	-13.4
Cc1cccc(-n2c(SCC(=O)N3CC(=O)Nc4ccccc43)nc3ccccc3c2=O)c1C	3.8	2.2	19.6	9.8	55.4*
OC1(c2ccc(OC(F)F)cc2)CSC(=Nc2cccnc2)N1Cc1ccco1 (configuration not stated)	0.8	1.8	20.0*	1.3	14.7
CCC/C(O)=C1\C(=O)CC(C)(C)CC1=Nc1ccc(OC)cc1OC	-2.1	0.0	16.2*	-2.4	4.7
O=C(COC(=O)c1cnc(Cl)c(Cl)c1)NCCC1=CCCCC1	5.0	-1.2	-2.2	-0.5	86.4*
Nc1nonc1-n1nnc(C(=O)N/N=C/c2cccc(Cl)c2)c1CSc1ccc(Cl)cc1	6.7	0.4	-7.2	-0.3	-2.5
COc1ccc(S(=O)(=O)N2CCCC(C(=O)NCc3ccncc3)C2)cc1 (configuration not stated)	-3.2	0.6	-6.2	0.8	55.8*
CCOC(=O)N1CCN(S(=O)(=O)c2ccc(C)c(C)c2C)CC1	-0.8	0.1	21.3	0.6	93.8*
O=C(NNc1ncnc2c1cnn2-c1ccc(F)cc1)c1ccco1	-1.6	nt	2.2	nt	68.0*
CCOc1ccc(S(=O)(=O)N2CCOCC2)c2ccccc12	-0.1	nt	9.9	nt	1.6
CCC1(C)Cc2ccccc2-c2c1c(=O)n(-c1ccc(C)cc1)c1nnnn21 (configuration not stated)	2.4	1.1	-2.1	1.3	-14.5
CC1(c2ccc(OC(F)F)cc2)NC(=O)N(CC(=O)Nc2ccc(S(N)(=O)=O)cc2)C1=O (configuration not stated)	-0.6	-0.2	-9.0	-1.1	-3.5
CN(C)c1ccc2c(c1)OC(N)=C(C#N)C2c1cccc(F)c1 (configuration not stated)	79.2*	6.4	13.9	13.6	-176.2
COc1ccccc1Oc1ccc(NC(=O)Cc2ccccc2)cc1	-3.3	nt	nt	nt	4.5
CCOC(=O)/C(=C/c1ccc(N2CCC(c3ccccc3)=N2)cc1)C(C)=O	253.8*	1.5	8.0	1.5	-306.8
Cn1c(-c2ccc(-c3ccccc3)cc2)c[nH]c1=S	0.1	-1.1	7.3	-2.4	107.5*
COC(=O)C1CC(c2ccccc2)N(c2ccccc2)O1 (configuration not stated)	-2.7	nt	nt	nt	37.3
SMILES	CRFBP-R2 agonist	TRPML3 ag	GPR7 antag	zfTRPN1 agonist	CRFR2-BP antag
Cc1ccc(S(=O)(=O)Nc2nc3ccccc3nc2Nc2cccc(S(=O)(=O)N3CCCC3)c2)cc1	14.3	-0.2	4.5	0.0	25.8
COC(=O)C1=C(C(=O)c2ccccc2)C(c2ccc(O)c(OC)c2)n2nnnc2N1 (configuration not stated)	4.6	1.1	-4.5	0.8	98.3*
CCOC(=O)C1C(=O)C=C(/C=C/c2ccc(N(C)C)cc2)CC1c1ccccc1 (configuration not stated)	292.1*	5.0	0.2	5.3	-264.2
COc1ccc(C)cc1N/C(N)=N/c1nc(C)cc(C)n1	1.8	0.3	-7.7	1.0	-26.4
O=C(O)c1cc(Cl)ccc1-c1ccc(/C=C/c2cc(C(F)(F)F)[nH]c(=O)n2)o1	204.8*	13.0*	13.2	29.1*	-52.0
c1nc2sc3c(c2c2nnnn12)CCCC3	-2.8	0.8	18.2*	0.9	3.9
Cc1cnc(NC(=O)C2C(=O)c3ccccc3S(=O)(=O)N2C)s1 (configuration not stated)	-2.2	nt	nt	nt	13.0
